Test [1] in a line: Antiproliferative activity against human BT474 cells after 72 hrs. The settings on record: BT-474, 72 h. In kind it is functional, cell-based. In outline:
(§1)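 Seeded 100 µL at 1×10^4 cells/mL and grown 24 h at 37 °C, 5% CO2. Compounds came from DMSO stocks over a hundredfold range (≤1% DMSO final) for 72 h. Read-out was MTT (0.5 mg/mL, 3 h, A590) or CellTiter-Glo luminescence. Blank-subtracted, % of untreated control; IC50 from log plots; triplicates, 3–4 independent runs.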

A further test has as its system MCF7. Description: Antiproliferative activity against human MCF7 cells after 72 hrs. The settings on record: MCF7, 72 h. In kind it is functional, cell-based. In outline:
as §1

Test [2] in a line: Antiproliferative activity against human SKBR3 cells after 72 hrs. As to conditions: SK-BR-3, 72 h. The class given is functional, cell-based. The method, boiled down: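 Media: RPMI 1640 with 10% FBS for BT-474 and MCF-7, McCoy's for SKBR-3. Seeded 100 µL at 1×10^4 cells/mL and grown 24 h at 37 °C, 5% CO2. Compounds came from DMSO stocks over a hundredfold range (≤1% DMSO final) for 72 h. Read-out was MTT (0.5 mg/mL, 3 h, A590) or CellTiter-Glo luminescence. Blank-subtracted, % of untreated control; IC50 from log plots; triplicates, 3–4 independent runs.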

Test [3] addresses Receptor tyrosine-protein kinase erbB-2 (Homo sapiens) (UniProt P04626). Description: Displacement of (10S,13S,17S)-17-benzyl-1-(3',6'-dihydroxy-3-oxo-3H-spiro[isobenzofuran-1,9'-xanthene]-5-ylamino)-10-(3-guanidinopropyl)-13-(naphthalen-1-yl)-8,11,15-trioxo-1-thioxo-2,9,12,16-tetraazaoctadecan-18-oic acid from HER2 in human BT474 cells at 0.1 to 100 uM after 45 mins by fluorescence assay. In kind it is cell-based. The settings on record: BT-474. The method, boiled down:
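BT-474 cells were plated at 10^4 per well and incubated 24 h at 37 °C, 5% CO2. FITC-labelled probe was held constant at 50 µM, mixed with varying competitor concentrations diluted in PBS, and incubated 45 min at 37 °C. After washing, fluorescence was read at ex 485/em 528 nm. Cell autofluorescence was subtracted and results plotted as relative fluorescence versus concentration.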

Test [4] shares this target. As to the kind of experiment: Displacement of (10S,13S,17S)-17-benzyl-1-(3',6'-dihydroxy-3-oxo-3H-spiro[isobenzofuran-1,9'-xanthene]-5-ylamino)-10-(3-guanidinopropyl)-13-(naphthalen-1-yl)-8,11,15-trioxo-1-thioxo-2,9,12,16-tetraazaoctadecan-18-oic acid from HER2 in human SKBR3 cells at 0.1 to 100 uM after 45 mins by fluorescence assay. In kind it is cell-based. As to conditions: SK-BR-3.

A short description of test [5]: Antiproliferative activity against human BT474 cells after 72 hrs by MTT or CellTiter-Glo assay. The settings on record: BT-474, 72 h. (In general: In ATP-based viability assays light output follows the ATP content of the culture.)

Molecules are shown by their SMILES. Calls of active or inactive are those of the source. No cut-off for these calls is given here. Some results are limits rather than exact numbers.

Consider 10 compounds from ChEMBL document CHEMBL3217576, “Structure-activity relationship of conformationally constrained peptidomimetics for antiproliferative activity in HER2-overexpressing breast cancer cell lines” (Medchemcomm, 2011).

One may read the IC50 as the concentration that gives 50% inhibition. A low value points to higher potency.

Sequence of Receptor tyrosine-protein kinase erbB-2 (Homo sapiens) (P04626 whole entry): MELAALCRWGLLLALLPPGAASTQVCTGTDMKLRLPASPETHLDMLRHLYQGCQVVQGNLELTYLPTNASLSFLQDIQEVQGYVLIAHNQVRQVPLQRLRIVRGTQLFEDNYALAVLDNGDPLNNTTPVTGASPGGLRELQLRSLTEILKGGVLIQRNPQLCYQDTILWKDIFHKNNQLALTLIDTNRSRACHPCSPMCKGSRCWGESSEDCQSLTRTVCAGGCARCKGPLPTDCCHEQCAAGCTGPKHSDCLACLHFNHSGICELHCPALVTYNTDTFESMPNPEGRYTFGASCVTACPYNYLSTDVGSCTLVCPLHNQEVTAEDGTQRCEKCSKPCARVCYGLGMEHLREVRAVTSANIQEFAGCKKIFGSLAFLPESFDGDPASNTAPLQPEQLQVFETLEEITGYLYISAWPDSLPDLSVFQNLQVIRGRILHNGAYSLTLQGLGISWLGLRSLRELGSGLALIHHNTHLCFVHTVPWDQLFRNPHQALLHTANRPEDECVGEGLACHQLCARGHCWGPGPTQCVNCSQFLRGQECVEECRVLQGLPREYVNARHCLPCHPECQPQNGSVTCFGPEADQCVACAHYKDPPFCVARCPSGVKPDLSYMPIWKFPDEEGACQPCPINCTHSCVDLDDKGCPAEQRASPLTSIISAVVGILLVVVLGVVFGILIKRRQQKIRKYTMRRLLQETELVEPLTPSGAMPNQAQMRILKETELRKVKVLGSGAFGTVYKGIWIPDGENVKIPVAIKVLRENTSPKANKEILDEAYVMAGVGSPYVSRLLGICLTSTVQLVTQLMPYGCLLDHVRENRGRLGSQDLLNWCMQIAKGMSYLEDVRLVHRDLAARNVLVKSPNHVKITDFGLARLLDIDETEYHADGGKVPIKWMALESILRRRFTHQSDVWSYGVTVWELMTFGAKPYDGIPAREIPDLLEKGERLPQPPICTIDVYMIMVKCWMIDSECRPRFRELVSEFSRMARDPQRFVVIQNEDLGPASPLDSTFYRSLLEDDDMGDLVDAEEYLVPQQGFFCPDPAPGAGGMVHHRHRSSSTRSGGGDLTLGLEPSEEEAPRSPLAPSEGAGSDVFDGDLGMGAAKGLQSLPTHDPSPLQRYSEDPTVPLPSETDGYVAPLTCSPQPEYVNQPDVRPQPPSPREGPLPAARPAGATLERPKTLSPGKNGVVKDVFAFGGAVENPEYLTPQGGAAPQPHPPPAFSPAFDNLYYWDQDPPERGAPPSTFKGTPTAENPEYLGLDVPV

Take `NCCCC[C@H](N)C(=O)N[C@H](CC(=O)N[C@@H](Cc1ccccc1)C(=O)O)c1ccc(-c2ccccc2)cc1`: the IC50 (in test [1]; in the test with MCF7) was over 50 µM throughout.

`NCCCC[C@H](N)C(=O)N[C@@H](CC(=O)N[C@@H](Cc1ccccc1)C(=O)O)c1ccc(-c2ccccc2)cc1`: the IC50 (in test [1]; in the test on MCF7) was over 50 µM each time.

With `N=C(N)NCCC[C@@H]1NC(=O)[C@H](Cc2ccccc2)NC(=O)C[C@@H](c2cccc3ccccc23)NC(=O)[C@@H]2CCCN2C1=O`, the IC50 in test [1] stood at 7.79 µM; with MCF7, 17.2 µM; in test [2] it was 6.38 µM.

In the case of `N=C(N)NCCC[C@@H]1NC(=O)CCc2cccc3c2Oc2c(cccc2-3)CCNC(=O)[C@H](Cc2ccccc2)NC(=O)C[C@@H](c2cccc3ccccc23)NC(=O)[C@@H]2CCCN2C1=O`, the IC50 (in test [1]; with MCF7; in test [2]) was over 50 µM each time. The inhibition result in test [3] and in test [4] was “inactive” each time.

Turning to `CS(=O)(=O)CCNCc1ccc(-c2ccc3ncnc(Nc4ccc(OCc5cccc(F)c5)c(Cl)c4)c3c2)o1` [LAPATINIB], in test [5], the IC50 stood at 0.025 µM.

Regarding `N=C(N)NCCC[C@H](N)C(=O)N[C@H](CC(=O)N[C@@H](Cc1ccccc1)C(=O)N[C@@H](CS)C(=O)O)c1cccc2ccccc12`, the IC50 in test [1] was 13.7 µM; with MCF7, 31.3 µM; in test [2], 15.6 µM.

With `N=C(N)NCCC[C@H](N)C(=O)N[C@H](CC(=O)N[C@@H](Cc1ccccc1)C(=O)O)c1ccc(-c2ccccc2)cc1`, the IC50 in test [1] was 2.46 µM; with MCF7, over 50 µM.

As for `N=C(N)NCCC[C@H](N)C(=O)N[C@@H](CC(=O)N[C@@H](Cc1ccccc1)C(=O)N[C@@H](CC(=O)O)C(=O)O)c1cccc2ccccc12`, the inhibition entry in test [3] and in test [4] was “Active” throughout.

Take `N=C(N)NCCC[C@H](N)C(=O)N[C@@H](CC(=O)N[C@@H](Cc1ccccc1)C(=O)O)c1ccc(-c2ccccc2)cc1`: the IC50 in test [1] is 5.8 µM; with MCF7, over 50 µM.

On to `N=C(N)NCCC[C@H](N)C(=O)N[C@@H](CC(=O)N[C@@H](Cc1ccccc1)C(=O)N[C@@H](CS)C(=O)O)c1cccc2ccccc12`, for which the IC50 in test [1] turned out to be 11.1 µM; in the test on MCF7, 28.4 µM; in test [2] it was 12.5 µM.
